ChEMBL document CHEMBL5316292 (J Med Chem, 2023)

Test: Cytotoxicity against HFF cells assessed as reduction in cell viability measured after 72 hrs by MTS assay
Format: toxicity, cell-based
Settings: human
Method in brief: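 MTS viability assay run in triplicate wells. Serial dilutions in DMSO were given, with DMSO as negative control and doxorubicin as positive control, and incubated 72 h. MTS reagent was added for 2 h and absorbance read at 490 nm. % cytotoxicity = (A_medium − A_treatment)/A_medium × 100. EC50 ± SD was taken from dose-response curves of at least three independent experiments.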

## CC(=O)OC[C@]12CC[C@H]3[C@@H](C[C@H]4O[C@]45CC=CC(=O)[C@]35C)[C@]1(O)CC[C@@]2(O)[C@@](C)(O)[C@H]1CC(C)=C(C)C(=O)O1
  EC50 at 72 h: > 2000 nM
